Shown are actives, neighbours in structure and some others; about 1.4% of the full set was active somewhere.
Tb MetRS inh: Trypanosoma brucei MetRS inhibition | purified T. brucei MetRS, ATP depletion, Kinase-Glo luminescence | inhibition, % at 11.9 µM | 0.4% of 360,000 active | AID 624268;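 active = inhibition above a per-plate cutoff of the control wells' mean inhibition plus 3 SD, cut at about 5.5% in these data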;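 note: 0% = DMSO wells median and 100% = median of wells with control inhibitor compound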
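Material – parasite MetRS enzyme · Medium – HEPES-MgCl2-KCl buffer plus DTT, spermine, BSA, pyrophosphatase · Reagent – ATP, methionine and E. coli bulk tRNA substrates · Times – 15 min enzyme-compound preincubation, 2 h reaction, 10 min detection, 25 °C · Measured by – luminescence of leftover ATP · Evaluation – percent inhibition relative to median high and low control wells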
PvdQ inh: blocks Pseudomonas aeruginosa PvdQ acylase activity | purified PvdQ acylase, fluorescence plate reader | inhibition, % at 10 µM | 0.063% of 340,000 active | AID 488965; in the data active = inhibition above about 30%, passing the limit was not always enough;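 note: 0% = vehicle neutral wells and 100% = reference inhibitor wells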
DYRK1A inh: blocks rat Dyrk1A kinase activity. AID 504441. 0.43% of 310,000 active. ADP-Glo luminescence, NFATc1 peptide. inhibition, % at 12.5 µM. Q63470; in the data active = inhibition above about 50%;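 note: plate controls were vehicle with enzyme for no effect and no enzyme for full effect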
CDK5 p35 inh: inhibitors of human CDK5/p35 kinase | Q00535+Q15078 | 0.01% of 330,000 active | Recombinant CDK5/p35, ADP-Glo luminescence, 60 min | inhibition, % at 10 µM | AID 488839;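 active = highest replicate inhibition of at least 50% and at least 75% of replicates reaching 50%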;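 note: plate controls were DMSO neutral control for no effect and GW8510 at 10 µM for full effect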
Target sequence (Q00535 whole entry, looked up): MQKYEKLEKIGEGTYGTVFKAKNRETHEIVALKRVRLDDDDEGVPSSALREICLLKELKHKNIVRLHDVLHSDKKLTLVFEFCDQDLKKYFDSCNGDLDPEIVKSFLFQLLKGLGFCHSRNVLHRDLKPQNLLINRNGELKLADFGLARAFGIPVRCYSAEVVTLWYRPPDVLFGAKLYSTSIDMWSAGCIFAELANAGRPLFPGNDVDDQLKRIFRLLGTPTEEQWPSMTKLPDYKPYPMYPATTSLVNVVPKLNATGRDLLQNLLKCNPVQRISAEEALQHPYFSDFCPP
Target sequence (Q15078 whole entry, looked up): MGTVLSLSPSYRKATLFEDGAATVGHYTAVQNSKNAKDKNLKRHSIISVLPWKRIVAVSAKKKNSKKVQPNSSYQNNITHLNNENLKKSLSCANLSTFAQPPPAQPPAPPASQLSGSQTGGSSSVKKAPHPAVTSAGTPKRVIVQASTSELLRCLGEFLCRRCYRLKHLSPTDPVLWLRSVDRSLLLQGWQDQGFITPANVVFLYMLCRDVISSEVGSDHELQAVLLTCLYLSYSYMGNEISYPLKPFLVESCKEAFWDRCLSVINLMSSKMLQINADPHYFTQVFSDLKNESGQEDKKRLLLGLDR
CAL PDZ FP-1: inhibitors of human CAL PDZ peptide binding | purified CAL PDZ, TMR-peptide fluorescence polarization, 1 h | inhibition, % at 24.9 µM | 0.92% of 300,000 active | AID 602252;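 active = mean inhibition of at least 30% with at least half of replicates also reaching 30%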;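 note: 0% = DMSO neutral control and 100% = excess unlabeled competitor peptide PRC23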
CAL PDZ FP-2: human CAL PDZ-peptide interaction inhibition | Q9HD26 | inhibition, % at 20 µM | purified CAL PDZ, TMR-peptide fluorescence polarization, 1 h | 0.02% of 330,000 active;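 active = highest replicate inhibition of at least 40%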;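 note: plate controls were DMSO neutral control wells for no effect and unlabeled competitor peptide control wells for full effect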
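System: purified tagged CAL PDZ domain construct (CerCALP). Schedule: 1 h incubation at room temperature before polarization reading. Medium: 25 mM sodium phosphate pH 7.4, 150 mM NaCl, TCEP, IgG, Thesit. Read-out: percent inhibition from loss of millipolarization. Measured by: FP readout, S and P plane fluorescence. Probe or stimulus: fluorescent TMR peptide probe.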
Dyrk1A artifact: interferes with ADP-Glo luciferase readout without Dyrk1A; shares compounds with DYRK1A inh; ADP-Glo luciferase artifact assay, no Dyrk1A, luminescence; AC50, µM (titrated, usually from 12 µM), for the others: top-dose activity change, negative = inhibition; 1,300 tested, under 10 active;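 active = fitted half-maximal dose AC50 no more than ten times the top valid tested dose, with luminescence dropping as dose rises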
Active calls of the source: *; / = not tested or not shown.

SMILES	Tb MetRS inh	PvdQ inh	DYRK1A inh	CDK5 p35 inh	CAL PDZ FP-1	CAL PDZ FP-2	Dyrk1A artifact
COc1ccc(C(=O)NC(=S)NNC(=O)c2cnccn2)cc1	0	5	-7	0	/	0	/
CCOC(=O)Cn1cc(C#N)c2ccccc21	-1	-18	-5	-3	-4	-2	/
CN(C)S(=O)(=O)c1ccc(Cl)c(C(=O)Nc2cccc3ncccc23)c1	0	-9	85*	4	/	-1	7%
O=C(Nc1cccc(Cl)c1)Nc1nccs1	1	-14	59*	1	-4	-4	11%
OC[C@H]1O[C@@H](c2nc3ccc(-c4nc(-c5ccc(Br)cc5)no4)cc3[nH]2)C[C@@H]1O	3	/	/	/	/	/	/
CN(Cc1ccccc1)C(=O)COC(=O)c1cc([N+](=O)[O-])ccc1N1CCOCC1	0	-9	-5	-1	/	-1	/
Cc1ccccc1NC(=O)C1CCCN1S(=O)(=O)c1ccc2c(c1)n(C)c(=O)c(=O)n2C (stereo unspecified)	-1	-1	58*	0	/	-2	6%
COc1ccc2c(c1)C(=NNc1ccc(C(=O)O)cc1)c1cc(OC)ccc1-2	0	-14	83*	2	-3	-1	10%
COc1ccc(NC(=O)C2CC(=O)n3c(nc4ccccc43)N2)cc1 (stereo unspecified)	0	-3	-6	-4	-4	0	/
CCC1(CC)NC(=O)N(CC(=O)Nc2sc3c(c2C(N)=O)CCC3)C1=O	-2	10	66*	4	-4	-3	2%
CCc1ccccc1NC(=O)CSC1=C(C#N)C(c2ccc(O)c(OC)c2)C2=C(CCCC2=O)N1 (stereo unspecified)	0	-14	-5	0	0	-2	/
Cc1ccccc1NC1=C/C(=N\S(=O)(=O)c2ccc(C(=O)O)cc2)c2ccccc2C1=O	9.7*	-1	62*	3	0	-1	6%
CC(=O)Nc1ccc(S(=O)(=O)N2CCCCC2C(=O)O)cc1 (stereo unspecified)	-1	1	15	1	-4	-2	/
COc1cc(N2CN=c3s/c(=C\c4ccccn4)c(=O)n3C2)cc(OC)c1OC	-1	3	53*	0	10	-1	5%
CC1OC2CC(=O)OC2C2=C1C(=O)c1c(O)cccc1C2=O (stereo unspecified)	2	/	/	/	/	/	/
CCOC(=O)C1CCCN(c2c(NCC3CCCN3CC)c(=O)c2=O)C1 (stereo unspecified)	-1	13	18	0	/	-1	/
CC(C)Cc1nc2ccccc2[nH]1	0	3	1	1	0	0	/
CCN1C(=O)/C(=C2/Sc3ccccc3N2CC)S/C1=N\c1ncn[nH]1	0	-4	61*	1	8	2	9%
O=C(NC1CCCCC1)C1c2ccccc2OCC(=O)N1Cc1ccc2c(c1)OCO2 (stereo unspecified)	-1	/	/	/	/	/	/
Cc1ccc(S(=O)(=O)N2CCCCC2)cc1NCC(=O)Nc1ccc(Br)cc1F	0	/	/	/	/	/	/
Clc1c(Cl)c(Cl)c2n[nH]nc2c1Cl	0	-14	80*	1	79*	-2	10%
COc1cc(/C=C2\SC(=Nc3ccccc3)NC2=O)cc(Cl)c1O	0	-3	51*	0	19	1	10%
CC(C)NS(=O)(=O)c1ccc(OCC(=O)N(C)Cc2ccccc2)cc1	0	0	83*	1	/	-1	5%
CCCCCc1c(-c2ccc(F)cc2F)ncn1CCc1ccccc1OC	-1	/	/	/	/	/	/
CCOC(=O)c1ccc2ncc(C(=O)OCC)c(Nc3ccc(N4CCOCC4)cc3)c2c1	1	2	65*	2	-3	0	6%
SMILES	Tb MetRS inh	PvdQ inh	DYRK1A inh	CDK5 p35 inh	CAL PDZ FP-1	CAL PDZ FP-2	Dyrk1A artifact
Clc1ccccc1OCCn1nnc2ccccc21	0	-10	5	-2	-5	-1	/
CN1[C@@H](Cc2ccccc2)COc2cc(N3CCSCC3)ccc2S1(=O)=O	-1	/	/	/	/	/	/
COc1ccc(NC(=O)C[C@H]2C(=O)N(Cc3ccccc3)C[C@@H]2C)cc1	-1	/	/	/	/	/	/
O=C(Nc1cccc(Cl)c1)ON=C1c2ccccc2-c2ccccc21	0	-8	50*	6	-5	-4	11%
CS(=O)(=O)Nc1ccc(-c2cc(/C=C3\SC(N)=NC3=O)c[nH]c2=O)cc1	1	-1	86*	8	-3	-2	8%
Cc1ccnc(NC(=O)c2cccc(S(=O)(=O)N3CCN(c4ccccc4)CC3)c2)c1	0	3	60*	3	-3	-1	6%
Clc1ccccc1Nc1nc(NCC2CC2)nc2ccsc12	0	/	/	/	/	/	/
Cc1ccc(-c2cc(O)cc3sc(=O)oc23)cc1C	0	-18	54*	-2	-5	1	9%
O=C1[C@H]2[C@@H](c3ccccc3)N[C@]3(CCCN(Cc4ccc(Br)cc4)C3=O)[C@H]2C(=O)N1Cc1ccccc1	-1	/	/	/	/	/	/
O=[N+]([O-])c1ccc(O)c(C=NNc2ccc(S(=O)(=O)O)cc2)c1	0	-8	73*	1	8	0	9%
CC(=O)Nc1cc(-c2ccncc2)cn2c(-c3ccccc3)cnc12	0	/	/	/	/	/	/
CC1CCCN(CCOCCOc2ccc(Cl)cc2Br)C1 (stereo unspecified)	3	-15	2	3	/	-1	/
CC(=O)OC1COC(n2ccc3ccccc32)C(OC(C)=O)C1OC(C)=O (stereo unspecified)	1	-5	1	-2	0	0	/
COc1ccc(NC(=O)CS(=O)(=O)Cc2nc(-c3ccc(C)cc3)oc2C)cc1	0	-8	-1	1	-1	-2	/
COc1ccc(Cn2cc(CN(C)C3CN(Cc4cn(Cc5ccc(OC)cc5)nn4)S(=O)(=O)C3)nn2)cc1 (stereo unspecified)	-1	/	/	/	/	/	/
C[C@H]1[C@@H](Cc2cc(Cl)cc(Cl)c2)N(c2ccccc2)c2ccccc2CN1Cc1ccccc1	-1	/	/	/	/	/	/
CC(C)OCCc1cccc[n+]1[O-]	-1	/	/	/	/	/	/
Cc1ccc(-c2nn[nH]n2)cc1Cl	2	-13	53*	-1	4	-2	8%
CC1(C)Nc2ccc(O)cc2-c2c1ssc2=S	0	-10	52*	0	8	1	9%
Cc1cccc(NC(=O)C2NC(=O)CC2c2ccccc2)c1C (stereo unspecified)	0	6	59*	0	/	0	2%
C=CCn1cnnc1SCC(=O)NCC1COc2ccccc2O1 (stereo unspecified)	0	5	14	3	-3	-2	/
CC(C)C[C@H]1COCCS(=O)(=O)N1Cc1ccc(Cl)c(Cl)c1	-1	2	51*	0	-5	-1	8%
Cc1[nH]ccc2c1[nH]c1cc(=O)ccc12	0	-9	93*	9	0	0	8%
COc1ccc(-c2nnn(CC(=O)N(CCN3CCOCC3)C(C(=O)NC3CCCCC3)c3ccco3)n2)cc1 (stereo unspecified)	-1	0	-3	-1	-2	-2	/

High-throughput results deposited in PubChem BioAssay by several laboratories.
